Source: ChEMBL document CHEMBL1133471, “Sequential cytotoxicity: a theory evaluated using novel 2-[4-(3-aryl-2-propenoyloxy)phenylmethylene]cyclohexanones and related compounds” (J Med Chem, 2000)
Starred links: 1 amine or outer side, 2 acyl side, 3 side chain; linkers in the order of their positions; H or OH if unused. Positions of bridges follow the written chain, without caps; N, C: chain ends. Non-standard residues stand in square brackets, D forms with d. Residues, ends and D or L forms follow the SMILES beside them. Chains are numbered I, II in the order given. Actinocin(1to9) = Cc1c2oc3c(C)ccc(C(=O)[*:2])c3nc-2c(C(=O)[*:1])c(N)c1=O; NMeV = CN[C@H](C(=O)O)C(C)C; Sar = CNCC(=O)O

What was measured:
Homo sapiens [1] = species on record: Homo sapiens; assay: (§1) Inhibitory concentration was evaluated on human Jurkat T-cells after their exposure for 48 hours; type: functional
How it was run: (§2)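 Human Jurkat T cells exposed to compounds for 48 h. Viability scored by nigrosin dye exclusion, used in place of trypan blue. IC50 and IC80 taken from the resulting viability data.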

L1210 = assay: Concentration required to inhibit 50% of cell growth on murine L1210 cells.; type: functional, cell-based; conditions: Mus musculus
How it was run: (§3)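 Murine P388 D1 and L1210 leukemia cells and human Molt 4/C8 and CEM T-lymphocytes were tested. IC50 is the concentration inhibiting 50% of growth.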

Homo sapiens [2] = species on record: Homo sapiens; assay: Inhibition of protein synthesis was evaluated on human Jurkat T-cells after 8 hours.; type: functional; design: concentration or dose not given beside the values
MOLT-4 = assay: Concentration required to inhibit 50% of cell growth on human Molt 4/C8 cells.; type: functional, cell-based; how it was run: as §3
P388 = assay: Concentration required to inhibit 50% of cell growth on murine P388 D1 cells.; type: functional, cell-based; conditions: Mus musculus
CCRF-CEM = assay: Concentration required to inhibit 50% of cell growth on CEM lymphocytes.; type: functional, cell-based; conditions: Homo sapiens; how it was run: as §3
Homo sapiens [3] = species on record: Homo sapiens; assay: Apoptotic index calculated using human Jurkat T cells; type: functional
How it was run: (§4)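 Jurkat T cells exposed at concentrations giving IC80 (IC80 determined after 48 h exposure). Nuclei stained with ethidium bromide (0.1% w/v) plus acridine orange (0.1% w/v). Apoptotic index = (cells with apoptotic nuclei / cells counted) × 100.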

Homo sapiens [4] = species on record: Homo sapiens; assay: Inhibition of RNA synthesis was evaluated on human Jurkat T-cells after 8 hours.; type: functional; design: concentration or dose not given beside the values
Homo sapiens [5] = species on record: Homo sapiens; assay: as §1; type: functional, cell-based; how it was run: as §2
Tumor cancer cell line = assay: Mean graph mid point was measured on all cell lines.; type: functional, Homo sapiens
How it was run: (§5)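 Human tumor panel of about 55 lines: leukemia, melanoma, non-small-cell lung, colon, CNS, ovarian, renal, prostate and breast. Compounds generally tested from 10^-4 to 10^-8 M, noting 50% growth inhibition for each line. Mean graph midpoints taken for all lines, leukemic lines and colon lines. Duplicate or triplicate runs were averaged.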

leukaemia cell line = assay: Mean graph mid point was measured on leukemic cells.; type: functional, Homo sapiens; how it was run: as §5
[6] = Selectivity index is the ratio of MG MID value for all cell lines to that of colon cancer cells; type: functional
[7] = Selectivity index is the ratio of MG MID value for all cell lines to that of leukemic cells; type: functional
Colon carcinoma cell = assay: Mean graph mid point was measured on colon cancer cells.; type: functional, Homo sapiens; how it was run: as §5
Mus musculus [8] = assay: sc score was calculated by implanting different tumor cell lines in hollow fibres in mice by the subcutaneously route (Net cell kill was not observed).; type: functional
Mus musculus [9] = assay: Ip score was calculated by implanting different tumor cell lines in hollow fibres in mice by the intraperitoneal route (Net cell kill was not observed).; type: functional
Homo sapiens [10] = species on record: Homo sapiens; assay: Apoptotic index was evaluated on human Jurkat T-cells after 24 hours.(Using 80% inhibitory concentration); type: functional; how it was run: as §4
Mus musculus [11] = assay: Sc score was calculated by implanting different tumor cell lines in hollow fibres in mice by the subcutaneously route (Net cell kill was not observed); type: functional
Mus musculus [12] = assay: Ip score was calculated by implanting different tumor cell lines in hollow fibres in mice by the intraperitoneal route (Net cell kill was not observed); type: functional

| SMILES | IC50 (L1210) | IC50 (MOLT-4) | IC50 (P388) | IC50 (CCRF-CEM) | MG MID (Tumor cancer cell line) | MG MID (leukaemia cell line) | MG MID (Colon carcinoma cell) | further results |
| --- | --- | --- | --- | --- | --- | --- | --- | --- |
| CN(C)CC1CCC/C(=C\c2ccc(OC(=O)/C=C/c3ccc(Br)cc3)cc2)C1=O.Cl (stereo unspecified) | 1.78 µM | 3.06 µM | 4.03 µM | 4.44 µM |  |  |  | IC80 (Homo sapiens [1]): 7.63 µM; Inhibition (Homo sapiens [2]): 46.6%; Apoptotic index (Homo sapiens [3]): 59.2; Inhibition (Homo sapiens [4]): 84.5%; IC50 (Homo sapiens [5]): 4.47 µM |
| Cc1c2oc3c(C)ccc(C(=O)N[C@@H]4C(=O)N[C@H](C(C)C)C(=O)N5CCC[C@H]5C(=O)N(C)CC(=O)N(C)[C@@H](C(C)C)C(=O)O[C@@H]4C)c3nc-2c(C(=O)N[C@@H]2C(=O)N[C@H](C(C)C)C(=O)N3CCC[C@H]3C(=O)N(C)CC(=O)N(C)[C@@H](C(C)C)C(=O)O[C@@H]2C)c(N)c1=O [DACTINOMYCIN] (I: T[dV]P[Sar][NMeV] / II: T[dV]P[Sar][NMeV]; ester I:1-I:C, II:1-II:C; linker I:N-II:N via Actinocin(1to9)) |  |  |  |  |  |  |  | IC80 (Homo sapiens [1]): 0.0072 µM; Inhibition (Homo sapiens [2]): 49.2%; Apoptotic index (Homo sapiens [3]): 35.5; Inhibition (Homo sapiens [4]): 90.5%; IC50 (Homo sapiens [5]): 0.0045 µM |
| O=C(/C=C/c1ccc(Cl)c(Cl)c1)Oc1ccc(/C=C2\CCCCC2=O)cc1 | 64.8 µM | 47.3 µM | > 50 µM | 63.8 µM | 91.2 µM | 53 µM | 100 µM | SI [6]: 0.9; SI [7]: 1.7 |
| C[C@@H]1C[C@@H]([C@H](O)CC2CC(=O)NC(=O)C2)C(=O)[C@@H](C)C1 [CYCLOHEXIMIDE] |  |  |  |  |  |  |  | Inhibition (Homo sapiens [2]): 71.9%; Apoptotic index (Homo sapiens [3]): 38.3; Inhibition (Homo sapiens [4]): 93.3%; IC50 (Homo sapiens [5]): 0.93 µM |
| O=C(/C=C/c1ccccc1)Oc1ccc(/C=C2\CCCCC2=O)cc1 | 30.7 µM | 30.7 µM | 20.3 µM | 26 µM | 36.3 µM | 8.32 µM | 29.1 µM | SI [6]: 1.3; SI [7]: 4.4 |
| COc1ccc(C(=O)Oc2ccc(/C=C3\CCCC(CN(C)C)C3=O)cc2)cc1 (stereo unspecified) | 2.87 µM | 2.36 µM | 0.332 µM | 5.07 µM |  |  |  |  |
| COc1ccc(/C=C/C(=O)Oc2ccc(/C=C3\CCCC(CN(C)C)C3=O)cc2)cc1 (stereo unspecified) |  |  | 2.41 µM |  |  |  |  |  |
| CN(C)CC1CCC/C(=C\c2ccc(OC(=O)/C=C/c3ccc(F)cc3)cc2)C1=O (stereo unspecified) | 1.84 µM | 3.78 µM | 4.55 µM | 6 µM |  |  |  |  |
| O=C1CCCC/C1=C\c1ccc(OC(=O)c2ccc(Cl)cc2)cc1 | 3.33 µM | 38 µM | 25.5 µM | 41 µM |  |  |  |  |
| CN(C)CC1CCC/C(=C\c2ccc(OC(=O)c3ccc(Cl)cc3)cc2)C1=O.Cl (stereo unspecified) | 5.61 µM | 5.11 µM | 0.425 µM | 6.15 µM | 1.66 µM | 0.307 µM | 1.21 µM | Subcut score (Mus musculus [8]): 10; Ip score (Mus musculus [9]): 2; IC80 (Homo sapiens [1]): 5.6 µM; Inhibition (Homo sapiens [2]): 62%; SI [6]: 1.4; Apoptotic index (Homo sapiens [3]): 73.3; SI [7]: 5.4; Inhibition (Homo sapiens [4]): 88.4%; IC50 (Homo sapiens [5]): 3.5 µM |
| O=C(CCc1ccccc1)Oc1ccc(/C=C2\CCCCC2=O)cc1 | 52.4 µM | 31.1 µM | 21.9 µM | 34.4 µM |  |  |  |  |
| C=C1C(=O)O[C@@H]2C[C@@H](C)[C@@H]3C=CC(=O)[C@@]3(C)[C@@H](O)[C@H]12 [HELENALIN] |  |  |  |  | 1.45 µM | 0.62 µM | 1.42 µM | SI [6]: 1; SI [7]: 2.3 |
| Cc1ccc(C(=O)Oc2ccc(/C=C3\CCCCC3=O)cc2)cc1 | 44.8 µM | 25.6 µM | > 50 µM | 22.7 µM |  |  |  |  |
| COc1ccc(C(=O)Oc2ccc(/C=C3\CCCCC3=O)cc2)cc1 | 43.4 µM | 34 µM | > 50 µM | 36.1 µM |  |  |  |  |
| COc1ccc(/C=C/C(=O)Oc2ccc(/C=C3\CCCCC3=O)cc2)cc1 | 10.2 µM | 2.06 µM | 9.03 µM | 8.78 µM | 49.7 µM | 9.36 µM | 25.4 µM | SI [6]: 2; SI [7]: 5.3 |
| O=c1[nH]cc(F)c(=O)[nH]1 [FLUOROURACIL] | 0.28 µM | 23 µM | 0.49 µM | 8.9 µM | 32.6 µM | 27.6 µM | 7.9 µM |  |
| CN(C)CC1CCC/C(=C\c2ccc(OC(=O)c3ccccc3)cc2)C1=O (stereo unspecified) | 23.4 µM | 24.1 µM | 0.18 µM | 29.4 µM |  |  |  |  |
| O=C1CCCC/C1=C\c1ccc(OC(=O)c2ccccc2)cc1 |  |  | > 50 µM |  |  |  |  |  |
| Cc1ccc(/C=C/C(=O)Oc2ccc(/C=C3\CCCCC3=O)cc2)cc1 | 202 µM | 156 µM | > 50 µM | 230 µM |  |  |  |  |
| Cc1ccc(/C=C/C(=O)Oc2ccc(/C=C3\CCCC(CN(C)C)C3=O)cc2)cc1 (stereo unspecified) | 2.43 µM | 3.39 µM | 1.29 µM | 7.02 µM |  |  |  |  |
| O=C(/C=C/c1ccc(F)cc1)Oc1ccc(/C=C2\CCCCC2=O)cc1 | 30.9 µM | 26.6 µM | > 50 µM | 14.4 µM |  |  |  |  |
| O=C(/C=C/c1ccc(Br)cc1)Oc1ccc(/C=C2\CCCCC2=O)cc1 | 127 µM | 180 µM | > 50 µM | 131 µM |  |  |  | IC80 (Homo sapiens [1]): 31.7 µM; Inhibition (Homo sapiens [2]): 69.1%; Apoptotic index (Homo sapiens [10]): 23.3; Apoptotic index (Homo sapiens [3]): 23.3; Inhibition (Homo sapiens [4]): 77.5%; IC50 (Homo sapiens [5]): 19.8 µM |
| O=C(/C=C/c1ccc(Cl)cc1)Oc1ccc(/C=C2\CCCCC2=O)cc1 | 64.3 µM | 78.6 µM | > 50 µM | 63.4 µM | 91.2 µM | 60.5 µM | 81 µM | SI [6]: 1.1; SI [7]: 1.5 |
| N[C@@H](Cc1ccc(N(CCCl)CCCl)cc1)C(=O)O |  |  |  |  | 23.5 µM | 4.65 µM | 44.6 µM | Inhibition (Homo sapiens [2]): 17.3%; Inhibition (Homo sapiens [4]): 85.1%; IC50 (Homo sapiens [5]): 2.2 µM |
| CN(C)CC1CCC/C(=C\c2ccc(OC(=O)/C=C/c3ccc(Cl)cc3)cc2)C1=O.Cl (stereo unspecified) | 1.74 µM | 2.65 µM | 1.61 µM | 3.56 µM | 3.58 µM | 0.864 µM | 2.3 µM | IC80 (Homo sapiens [1]): 4.04 µM; Inhibition (Homo sapiens [2]): 37%; Subcut score (Mus musculus [11]): 6; Ip score (Mus musculus [12]): 0; SI [6]: 1.6; Apoptotic index (Homo sapiens [3]): 87; SI [7]: 4.1; Inhibition (Homo sapiens [4]): 78%; IC50 (Homo sapiens [5]): 2.53 µM |
